Data set [1] has as its system Slc3a1 knockout male mice. The data set can be described thus: In vivo activity in genetic mouse model of cystinuria. Conditions: 29.3 μmol/kg daily gavage for 4 weeks. A digest of the protocol: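 Male Slc3a1 knockout mice in groups of six or seven received test compound at 29.3 μmol/kg by daily oral gavage for 4 weeks. Seven controls got water only. Read-out was the fraction of mice in each group that formed stones.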

The nature of data set [2]: L-cystine diamides in mouse urine after oral dosing. Format: in vivo. Particulars: mice, daily gavage 29.3 μmol/kg, micromolar concentrations in urine.
Data set [3] is described as follows: In situ AFM measurement of L-cystine crystal step velocities. Conditions: aqueous 2 mM L-cystine; for V/V0 normalized step velocity @ 15 μM: 15 μM inhibitor; for V/V0 normalized step velocity @ 30 μM: 30 μM inhibitor; for V/V0 normalized step velocity @ 45 μM: 45 μM inhibitor.
Data set [4] is described as follows: Chemical stability in pH 7.4 phosphate buffered saline at 37 °C by LC-MS. It is filed as physicochemical. A digest of the protocol: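 Test compound incubated in pH 7.4 phosphate-buffered saline at 37 °C. Loss of parent compound followed over time by LC-MS, and half-life taken from its disappearance.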
For data set [5], the system named is Slc3a1 knockout male mice. Conditions: knockout mouse model of cystinuria, previous study; cited from earlier work.
The conditions of data set [6]: cited from earlier work.

The values that follow come from article PMC5774851 (Journal of medicinal chemistry, 2016).

For orientation: half-life means how long it takes for the measured level to halve. Lower therefore signals fast loss.

On to `CN1CCN(C(=O)[C@@H](N)CSSC[C@H](N)C(=O)N2CCN(C)CC2)CC1.Cl.Cl.Cl.Cl` [Compound 1b, L-cystine bis(N′-methylpiperazide)], for which the “Effectiveness in preventing stone formation” value in data set [1] is listed as “effective”. Besides, in data set [2], the “Oral bioavailability (found in urine after oral dosing)” value is recorded as “orally bioavailable”. Also, in data set [3], the “V/V0 normalized step velocity @ 15 μM” value was 0.52–0.66, the “V/V0 normalized step velocity @ 30 μM” value is 0.32–0.50 and the “V/V0 normalized step velocity @ 45 μM” value is reported as 0.30–0.40. In addition, the half-life in data set [4] is 46.2 days.
On to `Cl.Cl.N[C@@H](CSSC[C@H](N)C(=O)N1CCOCC1)C(=O)N1CCOCC1` [Compound 1a, L-Cystine bismorpholide], for which, in data set [1], the “Effectiveness in preventing stone formation” value is “ineffective”. Also, the “Oral bioavailability (found in urine after oral dosing)” value in data set [2] was “orally bioavailable”. Further, in data set [3], the “V/V0 normalized step velocity @ 15 μM” value was 0.44–0.65, the “V/V0 normalized step velocity @ 30 μM” value is 0.34–0.58 and the “V/V0 normalized step velocity @ 45 μM” value is recorded as 0.29–0.53. Also, the half-life in data set [4] is 19.8 days.
Consider `COC(=O)[C@@H](N)CSSC[C@H](N)C(=O)OC` [CDME, L-cystine dimethyl ester, reference compound], for which, in data set [5], the “Effect on stone size and stone burden” value was “effective in reducing stone size and stone burden”; the “Effect on the number of mice that formed stones” value is reported as “no effect”. For the same compound, in data set [3], the “V/V0 normalized step velocity @ 15 μM” value was 0.4–0.65, the “V/V0 normalized step velocity @ 30 μM” value is given as 0.27–0.54 and the “V/V0 normalized step velocity @ 45 μM” value was 0.21–0.48. In addition, the “Ratio (improvement in potency over the control CDME)” value in “Fluorescence assay” (EC2x ratio vs CDME) turned out to be 1.0. Further, the half-life in data set [4] was about 0.113 days.
Take `N[C@@H](CSSC[C@H](N)C(=O)O)C(=O)O` [L-cystine]: in data set [6], the “Reported equilibrium concentration of L-cystine” value is 0.7 mM. Moreover, the “Concentration of L-cystine in the supernatant in the absence of inhibitor” value in “Fluorescence assay” (water, 25 °C, 72 h) was “approximately 1 mM”.
